From ChEMBL document CHEMBL2203173 (J Med Chem, 2012)
Active and inactive are the calls of the source. The rule behind the calls is not given here.

Tests used:
DMS-53 [1] = assay: Antitumor activity against human DMS53 cell xenografted BALB/c nu/nu mouse assessed as reduction in tumor volume at 7.5 mg/kg, po administered for 3 times a week measured after 20 days (reference value: 997 155 mm'3); type: functional, organism-based; design: dose 7.5 mg/kg
Outline: (§1)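 DMS-53 xenograft nude mice gavaged 3 times/week with agent in 30% propylene glycol/saline or with vehicle alone. Net tumor volume followed for 20 days; the study ended when control tumors neared the 1000 mm3 ethical limit. Tumors excised and wet-weighed on day 20. n = 6–11 mice/condition, mean ± SD.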

DMS-53 [2] = assay: Antitumor activity against human DMS53 cells xenografted in BALB/c nu/nu mouse assessed as reduction of tumor volume at 6 mg/kg, iv administered for 5 days a week measured after 21 days (RVb = 922 94 mm'3); type: functional, organism-based; design: dose 6 mg/kg
Outline: (§2)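 Nude mice bearing DMS-53 xenografts began dosing once tumors reached 100 mm3. Agents given iv by tail vein 5 days/week in vehicle of 30% propylene glycol/saline, with vehicle controls. Net tumor volume followed for 21 days. Mice sacrificed on day 21 and tumors excised and wet-weighed.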

DMS-53 [3] = assay: Antitumor activity against human DMS53 cells xenografted in BALB/c nu/nu mouse assessed as reduction of tumor volume at 3 mg/kg, iv administered for 5 days a week measured after 21 days (RVb = 922 94 mm'3); type: functional, organism-based; design: dose 3 mg/kg; outline: as §2
DMS-53 [4] = assay: Antitumor activity against human DMS53 cell xenografted BALB/c nu/nu mouse assessed as reduction in tumor volume at 10 mg/kg, po administered for 3 times a week measured after 20 days (reference value: 997 155 mm'3); type: functional, organism-based; design: dose 10 mg/kg; outline: as §1
A549 = assay: Antiproliferative activity at human A549 cells after 72 hrs by MTT assay; type: functional, cell-based; conditions: Homo sapiens, A549, 72 h
DMS-53 [5] = assay: Antiproliferative activity at human DMS53 cells after 72 hrs by MTT assay; type: functional, cell-based; conditions: Homo sapiens, DMS-53, 72 h
Mus musculus [6] = assay: Toxicity in BALB/c nu/nu mouse xenografted with human DMS53 cells assessed as change in hematopoetic cells in splenic red pulp at 0.75 mg/kg, iv administered for 5 days a week measured after 21 days by hematoxylin and eosin staining method; type: organism-based, DMS-53; design: dose 0.75 mg/kg, route intravenous; conditions: in vivo, 504 h
Outline: (§3)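 DMS-53 xenograft nude mice, dosed from 100 mm3 tumor volume. Reference chelator given iv via tail vein as the base form, 5 days/week for 21 days, vehicle 30% propylene glycol/saline. Organs taken at sacrifice on day 21, stained with H&E, Perls' and Gomori Trichrome, and examined by an independent veterinary pathologist.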

Mus musculus [7] = assay: Toxicity in BALB/c nu/nu mouse xenografted with human DMS53 cells assessed as change in platelet count at 0.75 mg/kg, iv administered for 5 days a week measured after 21 days; type: organism-based, DMS-53; design: dose 0.75 mg/kg, route intravenous; conditions: in vivo, 504 h
Outline: (§4)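 Nude mice carrying DMS-53 xenografts (treatment from 100 mm3) received iv tail-vein doses in 30% propylene glycol/saline, 5 days/week for 21 days. Hematological indices (RBC, hemoglobin, hematocrit, reticulocytes, WBC, platelets) were then compared with vehicle controls.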

Mus musculus [8] = assay: Toxicity in BALB/c nu/nu mouse xenografted with human DMS53 cells assessed as change in reticulocyte count at 0.75 mg/kg, iv administered for 5 days a week measured after 21 days; type: organism-based, DMS-53; design: dose 0.75 mg/kg, route intravenous; conditions: in vivo, 504 h; outline: as §4
Mus musculus [9] = assay: Toxicity in BALB/c nu/nu mouse xenografted with human DMS53 cells assessed as change in hemoglobin level at 0.75 mg/kg, iv administered for 5 days a week measured after 21 days; type: organism-based, DMS-53; design: dose 0.75 mg/kg, route intravenous; conditions: in vivo, 504 h
Outline: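 DMS-53 xenografts in nude mice; dosing started at 100 mm3 tumor volume. Agents given iv via tail vein, 5 days/week for 21 days, vehicle 30% propylene glycol/saline, vehicle-treated controls. Mice sacrificed day 21. Body and organ weights and hematological indices recorded. Spleen, kidney, liver, heart, lungs and brain were stained with H&E, Perls' and Gomori Trichrome and read by an independent veterinary pathologist.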

Mus musculus [10] = assay: Toxicity in BALB/c nu/nu mouse xenografted with human DMS53 cells assessed as change in RBC count at 0.75 mg/kg, iv administered for 5 days a week measured after 21 days; type: organism-based, DMS-53; design: dose 0.75 mg/kg, route intravenous; conditions: in vivo, 504 h
Mus musculus [11] = assay: Toxicity in BALB/c nu/nu mouse xenografted with human DMS53 cells assessed as change in organ weight at 0.75 mg/kg, iv administered for 5 days a week measured after 21 days; type: organism-based, DMS-53; design: dose 0.75 mg/kg, route intravenous; conditions: in vivo, 504 h
Outline: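 DMS-53 xenograft-bearing nude mice, treatment started at 100 mm3 tumour volume: iv tail-vein dosing in 30% propylene glycol/saline, 5 days/week for 21 days. Organs were weighed at sacrifice and compared with vehicle-control mice.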

Mus musculus [12] = assay: Toxicity in human DMS53 cells xenografted BALB/c nu/nu mouse assessed as body weight change at 0.75 mg/kg, iv administered for 5 days a week measured after 21 days; type: organism-based, DMS-53; design: dose 0.75 mg/kg, route intravenous; conditions: in vivo, 504 h
Outline: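 Body weights of DMS-53 xenograft-bearing nude mice were followed over 21 days of iv tail-vein dosing, 5 days/week, in 30% propylene glycol/saline, beginning at 100 mm3 tumour volume. Values are the average body weight per group.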

DMS-53 [13] = assay: Antitumor activity against human DMS53 cells xenografted BALB/c nu/nu mouse assessed as reduction of tumor volume at 0.75 mg/kg, iv administered for 5 days a week measured after 21 days (RVb = 922 94 mm'3); type: functional, organism-based; design: dose 0.75 mg/kg; outline: as §2
MRC5 = assay: Antiproliferative activity at human MRC5 cells after 72 hrs by MTT assay; type: functional, cell-based; conditions: MRC5, 72 h
SK-N-MC [14] = assay: Induction of 59Fe mobilization in human SK-N-MC cells at 25 uM after 3 hrs by gamma-scintillation counter; type: functional
Outline: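 SK-N-MC cells prelabeled with 59Fe-transferrin (0.75 μM) for 3 h/37 °C, then washed four times on ice with ice-cold PBS. Cells reincubated with or without chelators (25 μM) for 3 h/37 °C. Released 59Fe given as % of cellular 59Fe. Mean ± SD of three experiments.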

SK-N-MC [15] = assay: Inhibition to 59Fe uptake from 59Fe-transferrin in human SK-N-MC cells at 25 uM after 3 hrs; type: functional; design: scale not given: the % may be the effect or the level left
Outline: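 SK-N-MC cells labeled with 59Fe-transferrin (0.75 μM) for 3 h/37 °C with or without chelators (25 μM). Cells washed four times on ice with ice-cold PBS. Internalized 59Fe separated with Pronase (1 mg/mL) and expressed as % of control. Mean ± SD of three experiments.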

Mus musculus [16] = assay: Toxicity in BALB/c nu/nu mouse xenografted with human DMS53 cells assessed as cardiac fibrosis at 0.75 mg/kg, iv administered for 5 days a week measured after 21 days by […]; type: organism-based, Heart, DMS-53; design: dose 0.75 mg/kg, route intravenous; conditions: in vivo, 504 h
Outline: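 DMS-53 xenograft nude mice given agents iv by tail vein 5 days/week in 30% propylene glycol/saline for 21 days. At sacrifice, heart sections were stained with Gomori Trichrome to detect fibrosis. Spleen, kidney, liver, heart, lungs and brain were also stained with H&E and Perls' and examined by an independent veterinary pathologist.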

Mus musculus [17] = assay: Toxicity in BALB/c nu/nu mouse xenografted with human DMS53 cells assessed as change in lungs histology at 0.75 mg/kg, iv administered for 5 days a week measured after 21 days by hematoxylin and eosin staining method; type: organism-based, DMS-53; design: dose 0.75 mg/kg, route intravenous; conditions: in vivo, 504 h; outline: as §3
Mus musculus [18] = assay: Toxicity in BALB/c nu/nu mouse xenografted with human DMS53 cells assessed as change in brain histology at 0.75 mg/kg, iv administered for 5 days a week measured after 21 days by hematoxylin and eosin staining method; type: organism-based, DMS-53; design: dose 0.75 mg/kg, route intravenous; conditions: in vivo, 504 h; outline: as §3
Mus musculus [19] = assay: Toxicity in BALB/c nu/nu mouse xenografted with human DMS53 cells assessed as hepatocellular fibrosis at 0.75 mg/kg, iv administered for 5 days a week measured after 21 days by hematoxylin and eosin staining method; type: organism-based, DMS-53; design: dose 0.75 mg/kg, route intravenous; conditions: in vivo, 504 h
Outline: (§5)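 Nude mice with DMS-53 xenografts dosed by tail-vein iv injection in 30% propylene glycol/saline, starting at 100 mm3 tumour volume, 5 days/week for 21 days. Spleen, kidney, liver, heart, lungs and brain were stained with H&E, Perls' (Fe loading) and Gomori Trichrome (fibrosis) by standard methods, and an independent veterinary pathologist examined them.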

Mus musculus [20] = assay: Toxicity in BALB/c nu/nu mouse xenografted with human DMS53 cells assessed as hepatocellular necrosis at 3 mg/kg, iv administered for 5 days a week measured after 21 days by hematoxylin and eosin staining method; type: organism-based, DMS-53; design: dose 3 mg/kg, route intravenous; conditions: in vivo, 504 h; outline: as §5
Mus musculus [21] = assay: Toxicity in BALB/c nu/nu mouse xenografted with human DMS53 cells assessed as hepatocellular necrosis at 0.75 mg/kg, iv administered for 5 days a week measured after 21 days by hematoxylin and eosin staining method; type: organism-based, DMS-53; design: dose 0.75 mg/kg, route intravenous; conditions: in vivo, 504 h; outline: as §5
Mus musculus [22] = assay: Toxicity in BALB/c nu/nu mouse xenografted with human DMS53 cells assessed as vacuolation at 0.75 mg/kg, iv administered for 5 days a week measured after 21 days by hematoxylin and eosin staining method; type: organism-based, DMS-53; design: dose 0.75 mg/kg, route intravenous; conditions: in vivo, 504 h; outline: as §5
DMS-53 [23] = assay: Antitumor activity against human DMS53 cells xenografted in BALB/c nu/nu mouse assessed as reduction in tumor weight at 8 mg/kg, iv administered for 5 days per week measured after 21 days (reference value: 0.830.11 g); type: functional, organism-based; design: dose 8 mg/kg; outline: as §2
DMS-53 [24] = assay: Antitumor activity against human DMS53 cells xenografted in BALB/c nu/nu mouse assessed as reduction in tumor weight at 4 mg/kg, iv administered for 5 days a week measured after 21 days (reference value: 0.830.11 g); type: functional, organism-based; design: dose 4 mg/kg; outline: as §2
DMS-53 [25] = assay: Antitumor activity against human DMS53 cells xenografted in BALB/c nu/nu mouse assessed as reduction of tumor volume at 4 mg/kg, iv administered for 5 days a week measured after 21 days (RVb = 922 94 mm'3); type: functional, organism-based; design: dose 4 mg/kg; outline: as §2
DMS-53 [26] = assay: Antitumor activity against human DMS53 cells xenografted in BALB/c nu/nu mouse assessed as reduction of tumor volume at 8 mg/kg, iv administered for 5 days a week measured after 21 days (RVb = 922 94 mm'3); type: functional, organism-based; design: dose 8 mg/kg; outline: as §2
DMS-53 [27] = assay: Antitumor activity against human DMS53 cell xenografted BALB/c nu/nu mouse assessed as reduction in tumor volume at 20 mg/kg, po administered for 3 times a week measured after 20 days (reference value: 997 155 mm'3); type: functional, organism-based; design: dose 20 mg/kg; outline: as §1

## CCN(C)C(=S)NN=C(c1ccccn1)c1ccccn1
DMS-53 [1]
  Activity: Active
DMS-53 [2]
  Activity: Active
DMS-53 [3]
  Activity: Active
DMS-53 [4]
  Activity: Active

## Nc1ccn([C@@H]2O[C@H](CO)[C@@H](O)C2(F)F)c(=O)n1 [GEMCITABINE]
A549
  IC50: 20 nM
DMS-53 [5]
  IC50: 9 nM

## CN(C)C(=S)NN=C(c1ccccn1)c1ccccn1
Mus musculus [6]
  Activity: Non-toxic
Mus musculus [7]
  Activity: Non-toxic
Mus musculus [8]
  Activity: Non-toxic
Mus musculus [9]
  Activity: Non-toxic
Mus musculus [10]
  Activity: Non-toxic
Mus musculus [11]
  Activity: Non-toxic
Mus musculus [12]
  Activity: Non-toxic
DMS-53 [13]
  Activity: Active
MRC5
  IC50: > 10000 nM
A549
  IC50: 20 nM
DMS-53 [5]
  IC50: 10 nM
SK-N-MC [14]
  Activity: 45%
SK-N-MC [15]
  Activity: 3.5%
Mus musculus [16]
  Activity: Toxic
Mus musculus [17]
  Activity: Non-toxic
Mus musculus [18]
  Activity: Non-toxic
Mus musculus [19]
  Activity: Non-toxic
Mus musculus [20]
  Activity: Non-toxic
Mus musculus [21]
  Activity: Non-toxic
Mus musculus [22]
  Activity: Toxic

## CN(C(=S)NN=C(c1ccccn1)c1ccccn1)C1CCCCC1
DMS-53 [23]
  Activity: Active
DMS-53 [24]
  Activity: Active
DMS-53 [25]
  Activity: Active
DMS-53 [4]
  Activity: Active
DMS-53 [26]
  Activity: Active
DMS-53 [27]
  Activity: Active
